Assay results: ChEMBL document CHEMBL4837245, “Discovery of VU6028418: A Highly Selective and Orally Bioavailable M4 Muscarinic Acetylcholine Receptor Antagonist” (ACS Med Chem Lett, 2021)

How the values were obtained:
[1] = target: T1, Muscarinic acetylcholine receptor M4 (Rattus norvegicus, UniProt P08485); assay: Displacement of [3H]NMS from rat muscarinic receptor M4 expressed in CHO cell membranes incubated for 3 hrs by radiometric scintillation counting analysis; set-up: species or system Cell membrane
T1 sequence (P08485 whole entry): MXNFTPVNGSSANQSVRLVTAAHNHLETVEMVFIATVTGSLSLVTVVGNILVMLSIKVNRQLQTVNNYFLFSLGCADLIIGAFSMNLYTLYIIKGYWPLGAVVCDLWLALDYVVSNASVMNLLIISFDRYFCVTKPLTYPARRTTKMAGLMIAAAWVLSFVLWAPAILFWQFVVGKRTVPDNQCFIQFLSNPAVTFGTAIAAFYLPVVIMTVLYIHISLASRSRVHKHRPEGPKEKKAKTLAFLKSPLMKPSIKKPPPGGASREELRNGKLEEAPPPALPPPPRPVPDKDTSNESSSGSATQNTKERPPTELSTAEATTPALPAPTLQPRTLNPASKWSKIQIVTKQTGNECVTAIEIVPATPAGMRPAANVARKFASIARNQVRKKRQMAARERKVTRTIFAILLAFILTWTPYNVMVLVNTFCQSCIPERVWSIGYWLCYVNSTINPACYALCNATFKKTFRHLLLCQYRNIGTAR

[2] = tested on: P-gp (human); assay: Efflux ratio of apparent permeability basolateral to apical over apical to basolateral side at human P-gp in MDCK-MDR1 cells; assay type: ADME, cell-based, Canis lupus familiaris; conditions: dog
In short: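 MDCK cell monolayers overexpressing MDR1 (P-gp). Efflux ratio taken as Papp(B-to-A)/Papp(A-to-B).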

[3] = target: T2, Muscarinic acetylcholine receptor M4 (Homo sapiens, UniProt P08173); assay: Antagonist activity at human muscarinic acetylcholine M4 receptor expressed in CHO cells assessed as inhibition of acetylcholine-induced calcium mobilization; assay type: functional, cell-based; conditions: read-out: IC50
T2 sequence (P08173 whole entry): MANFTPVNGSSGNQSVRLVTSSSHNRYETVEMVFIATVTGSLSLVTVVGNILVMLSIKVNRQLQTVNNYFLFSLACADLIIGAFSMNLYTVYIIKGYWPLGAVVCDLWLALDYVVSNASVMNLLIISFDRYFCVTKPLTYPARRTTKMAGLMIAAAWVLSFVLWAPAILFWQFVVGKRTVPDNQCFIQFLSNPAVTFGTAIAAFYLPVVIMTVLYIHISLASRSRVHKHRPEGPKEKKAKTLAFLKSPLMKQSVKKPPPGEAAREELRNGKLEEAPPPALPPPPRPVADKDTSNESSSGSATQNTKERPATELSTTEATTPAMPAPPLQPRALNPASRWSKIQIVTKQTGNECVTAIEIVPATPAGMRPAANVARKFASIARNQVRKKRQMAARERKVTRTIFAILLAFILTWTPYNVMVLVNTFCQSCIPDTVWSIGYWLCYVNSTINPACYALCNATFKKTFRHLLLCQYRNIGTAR

[4] = Antagonist activity at human muscarinic acetylcholine M4 receptor expressed in CHO cells assessed as inhibition of acetylcholine-induced calcium mobilization relative to control; assay type: cell-based; set-up: concentration or dose not given beside the values; conditions: concentration not given here
In short: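 CHO cells stably transfected with human M4 were pretreated with the compound, then stimulated with an EC80 concentration of acetylcholine. The response was read as calcium mobilization, and IC50 was derived from the concentration-response. Each experiment was run in triplicate.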

[5] = Clearance in Beagle dog plasma at 1.0 mg/kg, iv measured upto 24 hrs by LC-MS/MS analysis; assay type: ADME, organism-based, Canis lupus familiaris
In short: (§1)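 Single iv and oral (suspension) dosing; iv/po doses 1/10 mg/kg in SD rat, 1/3 mg/kg in CD-1 mouse and beagle dog. Plasma PK parameters are means from two to three animals per species.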

[6] = Volume of distribution at steady state in Beagle dog at 1.0 mg/kg, iv measured upto 24 hrs by LC-MS/MS analysis; assay type: ADME, organism-based, Canis lupus familiaris; conditions: in vivo, read-out: Vdss
In short: (§2)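 Pharmacokinetics in Sprague-Dawley rat, CD-1 mouse and beagle dog. Intravenous dose was 1 mg/kg in each species. Oral doses were given as a suspension: 10 mg/kg in rat, 3 mg/kg in mouse and dog. Each parameter is the mean of two to three animals.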

[7] = Elimination half life in Sprague-Dawley rat at 1 mg/kg, iv measured upto 24 hrs by LC-MS/MS analysis; assay type: ADME, organism-based; conditions: in vivo, read-out: beta t1/2 (converted); in short: as §1
[8] = Cmax in Sprague-Dawley rat at 10 mg/kg, po measured upto 24 hrs by LC-MS/MS analysis; assay type: ADME, organism-based; set-up: route oral, dose 10 mg/kg, time <=24; conditions: in vivo; in short: as §1
[9] = Tmax in Sprague-Dawley rat at 10 mg/kg, po measured upto 24 hrs by LC-MS/MS analysis; assay type: ADME, organism-based; conditions: in vivo; in short: as §2
[10] = Tmax in Beagle dog at 3 mg/kg, po measured upto 24 hrs by LC-MS/MS analysis; assay type: ADME, organism-based, Canis lupus familiaris; conditions: in vivo; in short: as §2
[11] = AUC (0 to infinity) in Sprague-Dawley rat at 10 mg/kg, po measured upto 24 hrs by LC-MS/MS analysis; assay type: ADME, organism-based; set-up: route oral, dose 10 mg/kg, time <=24; conditions: in vivo; in short: as §1
[12] = AUC (0 to infinity) in Beagle dog at 3 mg/kg, po measured upto 24 hrs by LC-MS/MS analysis; assay type: ADME, organism-based, Canis lupus familiaris; set-up: route oral, dose 3 mg/kg, time <=24; conditions: in vivo; in short: as §1
[13] = Oral bioavailability in CD-1 mouse at 3 mg/kg measured upto 24 hrs by LC-MS/MS analysis; assay type: ADME, organism-based; conditions: in vivo; in short: as §1
[14] = Ratio of drug concentration in brain to plasma of Sprague-Dawley rat at 1 mg/kg, iv; assay type: ADME, organism-based
[15] = Ratio of free drug concentration in brain to plasma of Sprague-Dawley rat at 1 mg/kg, iv; assay type: ADME, organism-based; conditions: read-out: K(p,uu,brain)
[16] = tested on: Rattus norvegicus; assay: Reversal of haloperidol-induced catalepsy in rat at 3 mg/kg, po relative to control; assay type: functional
In short: (§3)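 Rat haloperidol-induced catalepsy model with oral test dosing at 0.3, 1 and 3 mg/kg alongside vehicle-treated controls. Read-out is latency to withdraw, also expressed as % reversal of catalepsy. Groups compared by ANOVA.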

[17] = Ratio of drug concentration in brain to plasma of rat at 1 mg/kg, po after 1 hr; assay type: ADME, organism-based
In short: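 At the end of the catalepsy study, 1 h after a 1 mg/kg oral dose in rats, total brain/plasma (Kp) and unbound brain/plasma (Kp,uu) ratios were determined.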

[18] = target: Muscarinic acetylcholine receptor M3 (Homo sapiens, UniProt P20309); assay: Antagonist activity at human muscarinic M3 receptor expressed in CHO cells co-expressing Gqi5 assessed as inhibition of acetylcholine-induced calcium mobilization; assay type: functional
In short: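 CHO cells stably transfected with the given human mAChR subtype. Compound added before an EC80 concentration of acetylcholine; antagonism read as calcium mobilization. One independent determination in triplicate.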

[19] = target: Cytochrome P450 2C9 (Homo sapiens, UniProt P11712); assay: Time dependent inhibition of CYP2C9 (unknown origin); assay type: ADME
[20] = tested on: Rattus norvegicus; assay: Effect on haloperidol-induced catalepsy in rat assessed as reduction in mean latency to withdraw at 3 mg/kg, po (reference value: 43.4 +/- 4.3 sec); assay type: functional; in short: as §3
[21] = target: T3, Voltage-gated inwardly rectifying potassium channel KCNH2 (Homo sapiens, UniProt Q12809); assay: Inhibition of human ERG by patch clamp assay
[22] = target: T3, Voltage-gated inwardly rectifying potassium channel KCNH2; assay: Inhibition of human ERG tail current by electrophysiological assay relative to control
In short: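 HEK cells, whole-cell electrophysiology. hERG tail current recorded at −40 mV after a depolarizing step to +30 mV; n = 3.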

T3 sequence (Q12809 whole entry): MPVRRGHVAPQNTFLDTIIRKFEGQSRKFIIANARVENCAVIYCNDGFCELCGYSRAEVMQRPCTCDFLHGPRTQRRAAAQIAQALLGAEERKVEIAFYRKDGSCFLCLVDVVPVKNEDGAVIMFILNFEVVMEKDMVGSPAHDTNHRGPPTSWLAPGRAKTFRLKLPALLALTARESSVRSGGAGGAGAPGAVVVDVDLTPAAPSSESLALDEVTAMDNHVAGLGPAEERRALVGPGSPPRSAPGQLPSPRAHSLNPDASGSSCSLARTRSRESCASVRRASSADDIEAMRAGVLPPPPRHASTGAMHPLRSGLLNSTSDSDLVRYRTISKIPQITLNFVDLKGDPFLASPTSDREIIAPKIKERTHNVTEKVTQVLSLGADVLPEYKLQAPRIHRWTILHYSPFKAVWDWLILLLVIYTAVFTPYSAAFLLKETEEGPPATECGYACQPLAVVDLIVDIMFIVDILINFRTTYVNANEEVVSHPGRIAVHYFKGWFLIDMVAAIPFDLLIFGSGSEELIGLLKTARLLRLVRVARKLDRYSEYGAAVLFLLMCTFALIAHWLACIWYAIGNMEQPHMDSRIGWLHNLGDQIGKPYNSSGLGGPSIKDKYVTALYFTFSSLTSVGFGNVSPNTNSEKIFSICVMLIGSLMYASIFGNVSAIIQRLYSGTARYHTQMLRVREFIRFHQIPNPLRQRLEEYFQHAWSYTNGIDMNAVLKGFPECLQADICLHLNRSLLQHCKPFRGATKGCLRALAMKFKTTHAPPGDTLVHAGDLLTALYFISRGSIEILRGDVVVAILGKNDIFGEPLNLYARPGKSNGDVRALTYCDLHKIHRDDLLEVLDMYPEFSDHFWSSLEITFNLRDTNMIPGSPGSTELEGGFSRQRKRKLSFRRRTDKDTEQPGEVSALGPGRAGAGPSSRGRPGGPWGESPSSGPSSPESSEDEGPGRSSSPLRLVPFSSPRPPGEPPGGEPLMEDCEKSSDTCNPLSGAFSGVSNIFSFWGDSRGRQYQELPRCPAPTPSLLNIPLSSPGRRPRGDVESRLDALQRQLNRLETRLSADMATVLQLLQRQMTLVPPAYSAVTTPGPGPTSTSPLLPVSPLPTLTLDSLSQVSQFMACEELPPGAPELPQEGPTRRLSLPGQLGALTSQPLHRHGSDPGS
Chain of Cytochrome P450 2C9 (P11712 whole entry): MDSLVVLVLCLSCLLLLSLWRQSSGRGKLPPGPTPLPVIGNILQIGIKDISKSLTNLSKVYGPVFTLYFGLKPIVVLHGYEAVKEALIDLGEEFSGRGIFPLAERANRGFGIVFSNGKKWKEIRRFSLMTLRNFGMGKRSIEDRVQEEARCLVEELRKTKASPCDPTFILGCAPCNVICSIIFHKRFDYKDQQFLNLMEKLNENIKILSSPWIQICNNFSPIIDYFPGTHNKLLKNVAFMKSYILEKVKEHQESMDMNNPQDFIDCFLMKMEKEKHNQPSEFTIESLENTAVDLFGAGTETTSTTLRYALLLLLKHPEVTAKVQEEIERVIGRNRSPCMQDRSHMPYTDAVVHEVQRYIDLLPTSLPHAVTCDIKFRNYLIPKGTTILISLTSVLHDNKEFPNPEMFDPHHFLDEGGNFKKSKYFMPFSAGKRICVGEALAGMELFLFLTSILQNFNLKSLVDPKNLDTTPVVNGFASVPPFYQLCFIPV
Chain of Muscarinic acetylcholine receptor M3 (P20309 whole entry): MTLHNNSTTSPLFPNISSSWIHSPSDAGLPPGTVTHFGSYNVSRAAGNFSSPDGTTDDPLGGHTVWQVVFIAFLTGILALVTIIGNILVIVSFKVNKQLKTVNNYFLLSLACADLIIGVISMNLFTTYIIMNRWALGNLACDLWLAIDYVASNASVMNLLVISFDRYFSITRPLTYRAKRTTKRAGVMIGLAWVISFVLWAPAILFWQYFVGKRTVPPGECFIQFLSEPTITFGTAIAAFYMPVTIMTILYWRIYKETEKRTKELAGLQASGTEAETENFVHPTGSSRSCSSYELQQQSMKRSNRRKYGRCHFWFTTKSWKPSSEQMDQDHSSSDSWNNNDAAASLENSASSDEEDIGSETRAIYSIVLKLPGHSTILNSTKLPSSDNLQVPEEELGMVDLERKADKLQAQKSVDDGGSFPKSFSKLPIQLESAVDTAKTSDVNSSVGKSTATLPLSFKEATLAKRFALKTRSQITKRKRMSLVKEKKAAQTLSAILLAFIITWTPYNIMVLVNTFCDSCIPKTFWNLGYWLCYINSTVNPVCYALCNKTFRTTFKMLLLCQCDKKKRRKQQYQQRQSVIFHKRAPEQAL

SMILES: Fc1cc(F)c(F)c(-c2ccc(N[C@H]3C[C@@H]4CN(CC5CCOCC5)C[C@@H]4C3)nn2)c1
- IC50 [1]: 145 nM
- efflux ratio [2]: 8.9
- IC50 [3]: 4.1 nM
- inhibition [4]: 3%
- inhibition ([4]; tested as the 2H-labelled form): 3%
- clearance [5]: 43 mL/min/kg
- Vd [6]: 8.5 L/kg
- half-life [7]: 13 h
- Cmax [8]: 17000 ng/mL
- Tmax [9]: 1.5 h
- Tmax [10]: 17 h
- AUC [11]: 30000 ng·h/mL
- AUC [12]: 1100 ng·h/mL
- bioavailability [13]: ≥ 100%
- Kp [14]: 6.4
- Kp uu [15]: 0.61
- Activity [16]: 65.2%
- Kp at 1 h [17]: 3.4
- IC50 [18]: > 10000 nM
- IC50 [19]: > 100000 nM
- Activity [20]: 15.1 s
- IC50 [21]: 431 nM
- inhibition (INH) [22]: 94%
